ChEMBL document CHEMBL3232800, “Polyfluorinated bis-styrylbenzenes as amyloid-β plaque binding ligands” (Bioorg Med Chem, 2014)
pKi: −log10 of the molar value. The source made the active and inactive calls. The calls are words filed in the database; no cut-off is given here.

What was measured:
[1] = target: T1, Amyloid-beta precursor protein (Homo sapiens, UniProt P05067); experiment: Binding affinity to beta-amyloid plaque in Alzheimer's disease patient brain at 100 uM by fluorescence microscopic analysis
Outline: (§1)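 Sections were stained for 10 min in darkness with compound diluted from 3 mM DMSO stocks to 1, 10 or 100 µM in 2:3 PBS/ethanol and sonicated 15 min. Tissue was paraffin sections of Braak IV human AD medial temporal cortex (8 µm), 14-month APP/PS1 mouse brain and age-matched controls. Sections were rinsed, then 0.1% NaOH in 80% ethanol for 2 min. Read by slide-scanner fluorescence with a DAPI cube (Ex 365, Em 445/50 nm) at constant settings; assessment was qualitative.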

[2] = target: T1, Amyloid-beta precursor protein; experiment: Binding affinity to fibrillar amyloid beta (1 to 40) (unknown origin) assessed as fluorescence intensity relative to control
[3] = target: T1, Amyloid-beta precursor protein; experiment: Binding affinity to fibrillar amyloid beta (1 to 40) (unknown origin) assessed as fluorescence intensity relative to Methoxy-X04
[4] = Partition coefficient, log P of the compound in methanol-water mixture by HPLC analysis; type: physicochemical
Outline: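 Eluent A was 0.02 M Na2HPO4 phosphate buffer, pH 7.0, and eluent B was 0.25% octanol in methanol. Samples came from 0.5 mg/ml methanol stocks. Values above 7 are not reliably measured.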

[5] = target: T1, Amyloid-beta precursor protein; experiment: Binding affinity to beta-amyloid plaque in Alzheimer's disease patient brain at 10 uM by fluorescence microscopic analysis; outline: as §1
[6] = target: T1, Amyloid-beta precursor protein; experiment: Binding affinity to beta-amyloid plaque in APP/PS1 transgenic mouse brain at 100 uM by fluorescence microscopic analysis; type: tissue-based; outline: as §1
Mus musculus [7] = experiment: Binding affinity to beta-amyloid plaque in APP/PS1 transgenic mouse brain at 30 umol/kg, iv after 1 day by fluorescence microscopic analysis; type: functional, organism-based
Outline: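 APP/PS1 mice aged 12–14 months, with age-matched wildtype (n = 2 per compound), got an iv dose of 30 µmol/kg from a 0.05 M solution in 1:1 DMSO/Cremophor diluted with PBS to 200 µl. After one day they were perfused with 4% PFA and brains cryoprotected in sucrose/PFA. Brains were cut into 30 µm cryosections and imaged by the same fluorescence slide-scanner set-up.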

[8] = target: T1, Amyloid-beta precursor protein; experiment: Binding affinity to beta-amyloid plaque in APP/PS1 transgenic mouse brain at 1 uM by fluorescence microscopic analysis; type: tissue-based; outline: as §1
[9] = target: T1, Amyloid-beta precursor protein; experiment: Displacement of [3H]chrysamine G from fibrillar amyloid beta (1 to 40) (unknown origin) after 1 hr by liquid scintillation spectrophotometric analysis
Outline: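 Competition binding was run at room temperature in 1 ml of 150 mM Tris-HCl, 20% ethanol, pH 7.0. Test compound ranged 30 µM to 30 pM (from 3 mM DMSO stocks, sonicated) against 5 nM [3H]chrysamine G and 50 nM synthetic Aβ1-40 fibrils. Nonspecific binding was taken with 1 µM Methoxy-X04.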

Mus musculus [10] = experiment: Binding affinity to beta-amyloid plaque in APP/PS1 transgenic mouse brain at 30 umol/kg, iv after 24 hrs by [19F]-NMR spectrometric analysis; type: functional, organism-based
[11] = target: T1, Amyloid-beta precursor protein; experiment: Binding affinity to fibrillar amyloid beta (1 to 40) (unknown origin) at 1.92 mM by [19F]-NMR spectrometric analysis
[12] = target: T1, Amyloid-beta precursor protein; experiment: Binding affinity to beta-amyloid plaque in APP/PS1 transgenic mouse brain homogenate at 1.92 mM by [19F]-NMR spectrometric analysis; type: tissue-based
[13] = methanol-water mixture, read-out: logP

T1 sequence (P05067 whole entry): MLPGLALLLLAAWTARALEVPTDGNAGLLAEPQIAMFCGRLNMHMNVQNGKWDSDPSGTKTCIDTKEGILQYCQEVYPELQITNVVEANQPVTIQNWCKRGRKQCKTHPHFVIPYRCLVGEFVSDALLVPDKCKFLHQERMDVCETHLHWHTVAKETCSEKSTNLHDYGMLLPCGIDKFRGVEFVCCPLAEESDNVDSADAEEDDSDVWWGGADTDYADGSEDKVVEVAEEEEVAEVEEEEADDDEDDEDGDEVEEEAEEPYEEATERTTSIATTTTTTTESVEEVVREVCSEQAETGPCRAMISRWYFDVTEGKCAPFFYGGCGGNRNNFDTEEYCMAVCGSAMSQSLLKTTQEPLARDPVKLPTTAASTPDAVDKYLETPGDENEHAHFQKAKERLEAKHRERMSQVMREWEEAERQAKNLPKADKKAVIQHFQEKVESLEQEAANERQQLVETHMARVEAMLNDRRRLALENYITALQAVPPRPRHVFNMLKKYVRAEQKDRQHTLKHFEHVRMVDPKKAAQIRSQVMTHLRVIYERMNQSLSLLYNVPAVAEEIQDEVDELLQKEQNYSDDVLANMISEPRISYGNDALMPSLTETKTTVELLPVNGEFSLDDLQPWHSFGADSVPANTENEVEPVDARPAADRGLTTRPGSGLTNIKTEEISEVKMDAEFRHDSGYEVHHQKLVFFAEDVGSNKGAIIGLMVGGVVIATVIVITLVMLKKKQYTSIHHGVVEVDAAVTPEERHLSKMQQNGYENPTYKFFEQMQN

| Structure (SMILES) | Activity [1] | fold change (FC) [2] | RFU [3] | logP [4, 13] | Activity [5] | Activity [6] | Activity (Mus musculus [7]) | Activity [8] | pKi [9] | Activity (Mus musculus [10]) | Activity [11] | Activity [12] | logP ([4]; octanol/water) |
| --- | --- | --- | --- | --- | --- | --- | --- | --- | --- | --- | --- | --- | --- |
| COc1cc(/C=C/c2ccc(C(F)(F)F)cc2)ccc1/C=C/c1ccc(C(F)(F)F)cc1 | Active | < 1 | 1 | > 7 | Active | Active | Active | Active | – | – | – | – | – |
| COc1cc(/C=C/c2ccc(OC(F)(F)F)cc2)ccc1/C=C/c1ccc(OC(F)(F)F)cc1 | Active | < 1 | 3 | > 7 | Active | Active | Active | Active | – | – | – | – | – |
| COc1cc(/C=C/c2ccc(O)cc2)c(OC)cc1/C=C/c1ccc(O)cc1 | – | – | – | 5 | inactive | – | inactive | inactive | – | – | – | – | – |
| COc1cc(/C=C/c2ccc(CO)cc2)ccc1/C=C/c1ccc(CO)cc1 | Active | 4.1 | 26 | 4.99 | Active | Active | Active | Active | – | – | – | – | – |
| Oc1cc(/C=C/c2ccc(C(F)(F)C(F)F)cc2)ccc1/C=C/c1ccc(C(F)(F)C(F)F)cc1 | Active | – | – | > 7 | Active | Active | Active | Active | – | – | – | – | – |
| Oc1ccc(/C=C/c2ccc(/C=C/c3ccc(O)cc3)c(C(F)(F)F)c2)cc1 | Active | 10.7 | 19 | 5.64 | inactive | Active | Active | Active | 6.61 | – | – | – | – |
| Oc1cc(/C=C/c2ccc(C(F)(F)F)cc2)ccc1/C=C/c1ccc(C(F)(F)F)cc1 | Active | 3.6 | 2 | 6.18 | Active | Active | Active | Active | – | – | – | – | – |
| COc1cc(/C=C/c2ccc(OC)c(C(F)(F)F)c2)ccc1/C=C/c1ccc(OC)c(C(F)(F)F)c1 | Active | < 1 | 4 | > 7 | inactive | Active | inactive | Active | – | – | – | – | – |
| Oc1ccc(/C=C/c2ccc(/C=C/c3ccc(O)cc3)c(OCCCC(F)(F)F)c2)cc1 | – | 4.3 | 2 | 5.79 | inactive | – | Active | inactive | 7.25 | – | – | – | – |
| COc1cc(/C=C/c2ccc(C(F)(F)C(F)F)cc2)ccc1/C=C/c1ccc(C(F)(F)C(F)F)cc1 | Active | < 1 | 1 | > 7 | Active | Active | Active | Active | – | – | – | – | – |
| Oc1ccc(/C=C/c2ccc(/C=C/c3ccc(O)cc3)c(OCC(F)(F)F)c2)cc1 | Active | 4.1 | 7 | 5.25 | inactive | Active | Active | Active | 7.41 | – | – | – | – |
| Oc1cc(/C=C/c2ccc(OC(F)(F)F)cc2)ccc1/C=C/c1ccc(OC(F)(F)F)cc1 | Active | 7.4 | 13 | > 7 | Active | Active | Active | Active | – | – | – | – | – |
| Oc1ccc(/C=C/c2ccc(/C=C/c3ccc(O)cc3)c(OC(C(F)(F)F)(C(F)(F)F)C(F)(F)F)c2)cc1 | Active | 17.8 | 38 | > 7 | Active | Active | Active | Active | 7.07 | inactive | inactive | Active | – |
| COc1cc(/C=C/c2ccc(O)cc2)ccc1/C=C/c1ccc(O)cc1 | Active | 9.8 | 100 | – | Active | Active | Active | Active | 7.62 | – | – | – | 4.84 |
